{"source": "paper PMC7115683", "about": "(European Journal of Medicinal Chemistry, 2013)", "key": {"[1]": {"tested_on": "P. falciparum (CQ^S) D10 strain", "experiment": "In vitro antimalarial activity, parasite lactate dehydrogenase assay, D10 strain", "assay_type": "cell-based", "conditions": "Plasmodium falciparum, D10, read-out: D10 IC50"}, "[2]": {"tested_on": "P. falciparum (CQ^R) Dd2 strain", "experiment": "In vitro antimalarial activity, Dd2 strain", "assay_type": "cell-based, Plasmodium falciparum"}, "[3]": {"experiment": "Monomeric heme binding, UV-visible titration and Job's plot", "conditions": "association constant, HypSpec", "outline": "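UV–visible titration of test compound with monomeric heme at pH 7.4 (HEPES) and at food-vacuole pH 5.6 (MES), 1 cm cuvette at 25 °C. Association constants (log K) derived from the titration curves by non-linear least-squares fitting in HypSpec.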"}, "[4]": {"experiment": "μ-oxo heme binding, UV-visible titration and Job's plot", "conditions": "pH 5.8; association constant, HypSpec", "outline": "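UV–visible titration of test compound with μ-oxo heme at pH 5.8, plus Job plot (absorbance ratio A/A0 against mole fraction of test compound). Binding constant (log K) computed with HypSpec.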"}, "Feline herpes virus": {"tested_on": "Feline herpes virus", "experiment": "Anti-Feline Herpes Virus activity in CRFK cell cultures", "assay_type": "cell-based", "conditions": "for EC50: CRFK, read-out: EC50 Feline herpes virus"}, "CT DNA [5]": {"tested_on": "CT DNA", "experiment": "CT DNA binding, fluorescence titration", "conditions": "emission band at 380 nm upon addition of CT DNA", "outline": "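Steady-state fluorescence at ambient temperature. Test compound (17.1 μM) in buffered methanol titrated with CT DNA (0.5–150 μM). Excitation 330 nm, emission monitored at 376 nm.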"}, "CT DNA [6]": {"tested_on": "CT DNA", "experiment": "CT DNA binding, UV spectrophotometry titration", "conditions": "both absorptions (255 and 330 nm), CT-DNA addition", "outline": "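Test compound (30 μM) in buffered methanol titrated with CT-DNA (4–200 μM). UV–visible spectra recorded 200–1100 nm in a 1 cm quartz cuvette, cell holder at 25 °C. Changes followed at the 255 nm and 330 nm absorption bands.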"}, "[7]": {"tested_on": "Madin Darby canine kidney (MDCK) cells", "conditions": "50% cytotoxic concentration, MTS assay"}, "[8]": {"tested_on": "Feline corona virus (FIPV)", "experiment": "Anti-Feline Corona Virus activity in CRFK cell cultures", "assay_type": "cell-based", "conditions": "HHA, UDA"}, "[9]": {"tested_on": "Crandell-Rees Feline Kidney (CRFK) cell cultures", "conditions": "MTS assay, HHA, UDA"}}}
{"molecule": "CCN(CC)CCCC(C)Nc1ccnc2cc(Cl)ccc12", "note": "(stereo not drawn) [CQ, Chloroquine]", "values": [{"measurement": "IC50", "setting": "[1]", "result": 0.035, "unit": "µM"}, {"measurement": "IC50", "setting": "[2]; Plasmodium falciparum, DD2, read-out: Dd2 IC50", "result": 0.222, "unit": "µM"}, {"measurement": "Monomeric heme, log K ± σ", "setting": "[3]; pH 5.6 (MES buffer)", "result": "4.65 ± 0.052"}, {"measurement": "Monomeric heme, log K ± σ", "setting": "[3]; pH 7.4 (HEPES buffer)", "result": "5.15 ± 0.176"}, {"measurement": "μ-oxoheme, log K ± σ", "setting": "[4]", "result": "5.58 ± 0.006"}]}
{"molecule": "COC(=O)c1c(C)nc(NCCCNc2ccnc3cc(Cl)ccc23)nc1-c1ccccc1", "note": "[Compound 5a, Methyl 2-(3-((7-chloroquinolin-4-yl)amino)propylamino)-4-methyl-6-phenylpyrimidine-5-carboxylate]", "values": [{"measurement": "EC50", "setting": "Feline herpes virus", "result": "> 20", "unit": "µM"}]}
{"molecule": "Cc1nc(NCCCCNc2ccnc3cc(Cl)ccc23)nc(-c2ccccc2)c1C(=O)OC(C)C", "note": "[Compound 5b, i-Propyl 2-(4-((7-chloroquinolin-4-yl)amino)butylamino)-4-methyl-6-phenylpyrimidine-5-carboxylate]", "values": [{"measurement": "fold increase in antimalarial activity than the standard CQ", "setting": "[2]; CQ^R strain of P. falciparum", "result": 2, "unit": "fold"}, {"measurement": "EC50", "setting": "Feline herpes virus", "result": "> 20", "unit": "µM"}, {"measurement": "shift in emission band", "setting": "CT DNA [5]", "result": 80, "unit": "nm"}, {"measurement": "bathochromic shift", "setting": "CT DNA [6]", "result": "~3", "unit": "nm"}]}
{"molecule": "CCOC(=O)c1c(C)nc(NCCCCNc2ccnc3cc(Cl)ccc23)nc1-c1ccccc1[N+](=O)[O-]", "note": "[Compound 5c, Ethyl 2-(4-((7-chloroquinolin-4-yl)amino)butylamino)-4-methyl-6-(2-nitrophenyl)pyrimidine-5-carboxylate]", "values": [{"measurement": "EC50", "setting": "Feline herpes virus", "result": "> 100", "unit": "µM"}]}
{"molecule": "CCOC(=O)c1c(C)nc(OCCCNc2ccnc3cc(Cl)ccc23)nc1-c1ccccc1", "note": "[Compound 5d, Ethyl 2-(3-((7-chloroquinolin-4-yl)amino)propoxy)-4-methyl-6-phenylpyrimidine-5-carboxylate]", "values": [{"measurement": "EC50", "setting": "Feline herpes virus", "result": "> 100", "unit": "µM"}]}
{"molecule": "CCOC(=O)c1c(C)nc(NCCCCNc2ccnc3cc(Cl)ccc23)nc1-c1ccc(Cl)cc1", "note": "[Compound 5e, Ethyl 4-(4-chlorophenyl)-2-(4-((7-chloroquinolin-4-yl)amino)butylamino)-6-methylpyrimidine-5-carboxylate]", "values": [{"measurement": "EC50", "setting": "Feline herpes virus", "result": "> 100", "unit": "µM"}]}
{"molecule": "CCOC(=O)c1c(C)nc(NCCCCNc2ccnc3cc(Cl)ccc23)nc1-c1ccc(F)cc1", "note": "[Compound 5f, Ethyl 4-(4-fluorophenyl)-2-(4-((7-chloroquinolin-4-yl)amino)butylamino)-6-methylpyrimidine-5-carboxylate]", "values": [{"measurement": "EC50", "setting": "Feline herpes virus", "result": "> 100", "unit": "µM"}]}
{"molecule": "Ethyl 2-(3-((7-chloroquinolin-4-yl)amino)propylamino)-4-methylpyrimidine-5-carboxylate [Compound 5g]", "values": [{"measurement": "CC50", "setting": "[7]", "result": 10.3, "unit": "µM"}]}
{"molecule": "UDA: reference agent in the CRFK antiviral assay, values in μg/ml; not explained in the paper (protein, UniProt P11218 24-372, looked up) Lectin/endochitinase 1: QRCGSQGGGGTCPALWCCSIWGWCGDSEPYCGRTCENKCWSGERSDHRCGAAVGNPPCGQDRCCSVHGWCGGGNDYCSGSKCQYRCSSSVRGPRVALSGNSTANSIGNVVVTEPLFDQMFSHRKDCPSQGFYSYHSFLVAAESFPAFGTIGDVATRKREVAAFLAHISQATSGERSDVENPHAWGLCHINTTTVTENDFCTSSDWPCAAGKKYSPRGPIQLTHNFNYGLAGQAIGEDLIQNPDLVEKDPIISFKTALWFWMSQHDNKPSCHDIVLNANSAANRIPNKGVIGNIISRAFGHDDFAVRSSSIGFYKRYCDMLGVSYGHDLKYWFDNTPSSEFQRIQMRVAA", "values": [{"measurement": "EC50 Feline corona virus (FIPV)", "setting": "[8]", "result": 1.6, "unit": "µg/mL"}, {"measurement": "EC50 Feline herpes virus", "setting": "Feline herpes virus; CRFK cell cultures, HHA, UDA", "result": 1.0, "unit": "µg/mL"}, {"measurement": "CC50", "setting": "[9]", "result": 63.2, "unit": "µg/mL"}]}
